The list is not random: actives were taken first. Their share in the collection is about 2.6%.
Arbovirus anti: arbovirus infection inhibition; arbovirus infection cell-based antiviral screen; 200,000 tested, 0.37% active; inhibition, % at 10 µM; AID 1251; in the data active = inhibition above about 30%
TNAP inh hiacc: inhibitors of human TNAP at high phosphate acceptor concentration. P05186. purified TNAP, CDP-star luminescence, 1 M DEA. inhibition, % at 20 µM. 200,000 tested, 0.03% active;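 active = over 50% inhibition of tissue-nonspecific alkaline phosphatase at 20 µM in the single-dose screen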;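 note: plate controls were DMSO wells for no effect and EDTA-quenched wells as full inhibition for full effect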
Target sequence (P05186 whole entry, looked up): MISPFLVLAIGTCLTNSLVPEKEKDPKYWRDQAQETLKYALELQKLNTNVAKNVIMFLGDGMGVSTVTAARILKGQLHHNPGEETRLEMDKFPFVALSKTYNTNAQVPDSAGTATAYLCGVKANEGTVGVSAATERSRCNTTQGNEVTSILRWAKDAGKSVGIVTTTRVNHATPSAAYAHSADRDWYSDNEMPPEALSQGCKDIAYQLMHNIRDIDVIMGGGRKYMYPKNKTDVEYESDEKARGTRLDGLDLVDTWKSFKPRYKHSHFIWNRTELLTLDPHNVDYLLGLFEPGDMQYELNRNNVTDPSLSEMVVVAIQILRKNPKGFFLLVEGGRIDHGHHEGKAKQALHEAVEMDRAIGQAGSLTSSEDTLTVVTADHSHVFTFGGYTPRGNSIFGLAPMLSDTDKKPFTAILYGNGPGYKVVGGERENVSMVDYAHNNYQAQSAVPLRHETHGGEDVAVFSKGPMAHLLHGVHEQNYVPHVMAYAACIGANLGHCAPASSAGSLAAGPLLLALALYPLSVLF
TNAP inh no acc: inhibitors of human TNAP without phosphate acceptor | P05186 | purified TNAP, CDP-star luminescence, 30 min | inhibition, % at 20 µM | 200,000 tested, 0.26% active;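 active = tissue-nonspecific alkaline phosphatase inhibition above about 50% at 20 µM in the single-dose screen, limit read from the data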;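 note: 0% = DMSO negative control and 100% = EDTA positive control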
TNAP act hi DEA: increases human TNAP activity under high phosphate acceptor concentration. purified TNAP, CDP-star luminescence, 1 M DEA, 30 min; hits give high values; 0 = EDTA background, 1 = DMSO-only activity. 200,000 tested, under 10 active. P05186. activation factor at 20 µM;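 active = activation factor at least 2 at 20 µM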
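system = human TNAP | amount = enzyme diluted 1/800 final | reagent = 100 µM CDP-star substrate | signal = luminescent substrate turnover signal | dosing = one dose, 20 µM | benchmarks = EDTA negative control, DMSO positive control | measure = activation factor | timing = 30 min reaction, room temperature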
WT yeast gro inh: growth inhibition of WT yeast, mitochondrial fusion screen | 190,000 tested, 2.1% active | mitochondrial fusion phenotypic screen, WT strain | inhibition, % at 10 µM | AID 1362; in the data active = inhibition above about 58%; tested in S. cerevisiae
Starred values were filed as active, the others as inactive; / = no result shown.

SMILES | Arbovirus anti | TNAP inh hiacc | TNAP inh no acc | TNAP act hi DEA | WT yeast gro inh
Cc1cc(Cl)cc(C)c1OCCCCn1ccnc1 | -13.3 | -5.6 | -9.8 | 1.1 | 76.0*
O=C(CNc1cc(S(=O)(=O)N2CCOCC2)ccc1N1CCCC1)N1CCc2ccccc21 | -2.4 | 1.6 | 1.1 | 1 | -16.6
C=CCn1c(N2CCN(c3ccc(OC)cc3)CC2)nc2c1c(=O)[nH]c(=O)n2C | 2.5 | -5.6 | -7.6 | 1.1 | -5.2
OC(Cn1ccnc1)c1ccc(Cl)cc1Cl (stereo not given) | 0.8 | -5.1 | 0.4 | 1.1 | 30.3
Cc1cc(C)cc(NC(=S)N(Cc2ccc(Cl)cc2)Cc2ccc(C(=O)O)cc2)c1 | -5.4 | -2.1 | -7.8 | 1 | 11.6
c1ccc(Cc2nn[nH]n2)cc1 | 2.4 | -5.1 | -13.4 | 1.1 | -17.3
Fc1ccc(CNC(=S)NC2CCCCCC2)cc1 | 3.9 | -4.8 | -8.4 | 1 | 70.8*
Clc1ccc(/C=N/NC(=Nc2ccccc2)c2ccccn2)c(Cl)c1 | 6.9 | 0.9 | -2.2 | 1 | 74.1*
COc1cccc(C2C3=C(N=c4s/c(=C\c5cccc(O)c5)c(=O)n42)c2ccccc2CC3)c1OC (stereo not given) | -27.0 | 9.1 | 10.5 | 0.9 | 32.2
COC(=O)Cc1ccc(NC(=S)Nc2cccc(C)n2)cc1 | -7.4 | -5.9 | -3.9 | 1.1 | 4.2
CCCCCCCSc1nnc(-c2ccccc2N)c(=O)[nH]1 | 4.2 | -0.5 | -16.9 | 1 | 79.1*
CC(C)(C)c1ccc(N/N=C(\C#N)S(=O)(=O)C(C)(C)C)cc1 | 33.7* | -1.9 | -3.0 | 1 | 4.7
CCC(=O)Nc1cc2[nH]c(=O)cc(C)c2cc1C | 0.2 | -0.5 | -5.1 | 1 | -10.4
Cc1c(Br)c([N+](=O)[O-])nn1C(C)C(=O)Nc1c(C)n(C)n(-c2ccccc2)c1=O (stereo not given) | 7.3 | -0.8 | 2.9 | 1 | 3.5
O=C(COC(=O)C1(c2ccc(Cl)cc2)CCCC1)Nc1ncc(C(F)(F)F)cc1Cl | 9.8 | -2.4 | -4.8 | 1 | 68.5*
O=C1C=C(NC(=O)Nc2ccc(Cl)c(Cl)c2)CCC1 | 14.7 | -5.7 | -16.2 | 1.1 | 80.3*
N#Cc1nc(-c2ccco2)oc1NCc1ccc(F)cc1 | 10.4 | -3.4 | -10.3 | 1 | 61.7*
O=C(Nc1cccnc1)NC1CCCCC1 | 3.9 | -6.4 | -9.2 | 1.1 | 3.7
CO/N=C\c1cc(C(=O)c2ccc(Cl)cc2Cl)cn1C | 6.3 | -4.9 | -11.1 | 1 | 60.2*
Cc1ccc(C(C)C)c(OCc2ccc(C(=O)N/N=C/c3ccc(O)cc3O)cc2)c1 | -37.0 | 3.8 | -12.4 | 1 | 61.5*
CC1(C)CC(C(CCN(Cc2ccccc2)C(=O)c2ccco2)c2ccc(F)cc2)CCO1 (stereo not given) | -35.2 | -3.8 | -3.6 | 1 | 74.5*
O=C(Cc1ccc(Br)cc1)N1CCN(c2ccccc2O)CC1 | 16.8 | -4.3 | -4.3 | 1 | 5.7
CN(C(=O)Nc1ccc(Cl)c(Cl)c1)c1ccccc1C(=O)O | 12.0 | -3.3 | -1.9 | 1 | 71.7*
COc1cc(SC)ccc1C(=O)NCCOc1ccc(C)c(C)c1 | 3.0 | -2.1 | -9.4 | 1 | 63.8*
Cc1c(NC(=O)c2c(N)sc3c2CCCC3)c(=O)n(-c2ccccc2)n1C | 0.7 | 3.4 | -3.7 | 1 | -17.1
SMILES | Arbovirus anti | TNAP inh hiacc | TNAP inh no acc | TNAP act hi DEA | WT yeast gro inh
COc1ccc(C(=O)Nc2nc(-c3cccs3)cs2)cc1 | 4.2 | 1.4 | -3.7 | 1 | 54.1
CC(C)(C)S(=O)(=O)/C(C#N)=N/Nc1ccc(Cl)cc1 | 23.7 | -0.9 | -2.8 | 1 | 30.5
CC1CCc2c(C(=O)Nc3ccc(N4CCOCC4)cc3)csc2C1 (stereo not given) | -16.2 | -0.6 | -27.9 | 1 | 2.6
Cc1cccc(NC(=S)NNC(=O)CCn2cc(C)cn2)c1 | -4.5 | -0.1 | -13.5 | 1 | -27.6
CCOC(=O)C1=C(CC)Nc2ccccc2N/C1=N\S(=O)(=O)c1ccc2ccccc2c1 | -2.7 | -0.7 | 0.2 | 1 | 72.2*
CN(C)/C=C/C1=CC(=O)CC(C)(C)C1 | 3.7 | 3.0 | 2.9 | 1 | -4.5
COc1ccc(-c2n[nH]c(C)c2-c2cnn(-c3ccccc3)c2)c(O)c1 | 38.2* | -1.8 | -28.4 | 1 | 5.8
CCOc1ccc(C(=O)N/N=C/c2ccc(SC)cc2)cc1 | 4.6 | -4.4 | -11.1 | 1 | 10.8
CCNC(=S)N/N=C(\C)c1ccc2ccccc2c1 | -2.6 | -0.7 | -12.1 | 1 | 72.4*
COc1ccc(OCCCC(=O)Nc2ncn[nH]2)cc1 | -1.8 | -2.4 | -126.1 | 1 | -2.1
COc1ccccc1NC(=O)Nc1nc(C(C)(C)C)cs1 | 1.3 | 0.5 | -6.0 | 1 | -6.9
Cc1ccc(NC(=O)C2SC(=Nc3ccccc3)C(C(=O)Nc3ccc(Cl)cc3)=C2N)cc1 (stereo not given) | -11.7 | -2.5 | -16.8 | 1 | 66.0*
CCOc1ccccc1NC(=O)CN1CCC(NC(=O)c2ccccc2)CC1 | 14.8 | -6.0 | -11.2 | 1.1 | -6.1
Cc1ccc(S(=O)(=O)Nc2ccccc2C(=O)Nc2nc(-c3ccc(F)cc3)cs2)cc1 | -33.9 | -2.8 | 16.3 | 1 | 73.9*
S=C(NCCc1ccc(Cl)cc1)NC1CCCC1 | 9.8 | 0.8 | 2.4 | 1 | 64.9*
O=C(NCc1ccc2[nH]c3c(c2c1)CCCC3)N1CCOCC1 | -0.1 | -2.7 | -15.8 | 1 | 13.9
CC(C)C(NC(=O)C12CC3CC(CC(C3)C1)C2)C(=O)NC1=NCCS1 (stereo not given) | 11.3 | -7.4 | -11.7 | 1.1 | 65.6*
Cc1[nH][nH]c(=O)c1C(c1cc([N+](=O)[O-])ccc1O)c1c(C)[nH][nH]c1=O | -23.1 | 77.4* | 79.3* | 0.2 | -8.4
NC(=O)COC(=O)CC12CC3CC(CC(Br)(C3)C1)C2 | -1.0 | 0.3 | -5.3 | 1 | 0.7
CCCCC(=O)N(Cc1nc2sc(C)c(C)c2c(=O)[nH]1)C1CCCC1 | -4.2 | -2.5 | -3.1 | 1 | 5.1
COc1ccc(NC(=O)COC(=O)c2c3c(nc4ccccc24)CCCC3)cc1Cl | 3.4 | -1.4 | 5.4 | 1 | 63.3*
CC(=O)NC(=S)Nc1ccc(NC(=O)COc2ccc(Cl)cc2Cl)cc1 | -3.0 | -2.6 | 4.2 | 1 | 6.2
S=C(NNc1cccc(Cl)c1)NC1CCCCC1 | -14.7 | 3.1 | -1.0 | 1 | 61.2*
O=C(/C=C/c1ccc(Cl)cc1)NC(=S)NN1CCCCC1c1cccnc1 (stereo not given) | -0.7 | -1.9 | -6.9 | 1 | 66.4*
COc1ccc(/C=C/C(=O)Nc2cc(C(F)(F)F)ccc2Cl)cc1OC | 32.0* | 0.0 | -10.4 | 1 | 28.4
O=C(Nc1ccc(Cl)cc1)c1ccc2c(c1)OCO2 | 0.3 | -0.8 | -5.4 | 1 | 80.0*
CCC(=O)N1CCN(c2ccc(NC(=O)c3ccc4c(c3)OCO4)cc2)CC1 | -40.1 | -2.5 | -15.7 | 1 | 9.4
COc1ccc(S(=O)(=O)NCCSCc2cccc(C)c2)cc1Br | -43.1 | -6.1 | -4.0 | 1.1 | 64.9*
CCc1cc(C(=O)O)c(NC(=O)/C=C/c2ccc(OC)c(OC)c2)s1 | 70.9* | -4.4 | -4.4 | 1 | -18.4
O=C(C[n+]1ccn(CCCNP2(=O)C=C(c3ccccc3)OC(c3ccccc3)=C2)c1)c1cccs1 | -0.7 | -4.4 | -2.1 | 1 | 3.6

From PubChem BioAssay
